{"source": "ChEMBL document CHEMBL1250427", "about": "“Synthesis and biodistribution of [11C]A-836339, a new potential radioligand for PET imaging of cannabinoid type 2 receptors (CB2)” (Bioorg Med Chem, 2010)", "key": {"Brain [1]": {"tested_on": "Brain", "assay": "Drug uptake in LPS-stimulated CD1 mouse brain at 5 to 7 mBq, iv in presence of AM630", "assay_type": "ADME, organism-based", "details": "in vivo; call rule not given here", "how_it_was_run": "(§1)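 Blocking study in male CD1 mice, either controls or LPS-treated (5 mg/kg LPS O111:B4 i.p., 5 days earlier). AM630 (3 mg/kg) or GW405833 (2 mg/kg) was given s.c. in 0.1 mL DMSO; vehicle controls received DMSO alone. [11C]radioligand ([…], ~150 GBq/μmol) was injected i.v. 30 min later. Tissues harvested at 60 min and γ-counted. Mean ± SD, n=3.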"}, "Brain [2]": {"tested_on": "Brain", "assay": "Drug uptake in LPS-stimulated CD1 mouse brain at 5 to 7 mBq, iv administered 5 days post LPS challenge measured after 3 mins", "assay_type": "ADME, organism-based", "details": "in vivo, 0.05 h", "how_it_was_run": "(§2)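 Dynamic small-animal PET of an LPS-5-day-treated and a control CD1 mouse. Both were injected simultaneously via the tail vein with [11C]radioligand (~3000 mCi/μmol) and imaged for 90 min in 28 frames. Images reconstructed by 2D OSEM after scatter subtraction. Whole-brain ROIs drawn on mean images gave time-SUV curves.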"}, "Intestine": {"tested_on": "Intestine", "assay": "Drug uptake in CD1 mouse intestine at 5 to 7 mBq, iv", "assay_type": "ADME, organism-based", "details": "in vivo", "how_it_was_run": "(§3)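 Male CD-1 mice (23-28 g). [11C]radioligand given into a lateral tail vein at […], specific radioactivity ~150 GBq/μmol, in 0.2 mL saline. Mice killed by cervical dislocation at several times after injection. Organs and brain regions dissected on ice, weighed and γ-counted against injectate standards. Uptake given as %ID/g tissue, mean ± SD, n=3.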"}, "Cortex [3]": {"tested_on": "Cortex", "assay": "Drug uptake in CD1 mouse cortex at 5 to 7 mBq, iv after 60 mins", "assay_type": "ADME, organism-based", "details": "in vivo, 1 h", "how_it_was_run": "as §3"}, "[4]": {"assay": "Drug uptake in CD1 mouse brainstem at 5 to 7 mBq, iv after 60 mins", "assay_type": "ADME, organism-based", "details": "in vivo, 1 h", "how_it_was_run": "as §3"}, "Cortex [5]": {"tested_on": "Cortex", "assay": "Drug uptake in APPswe/PS1dE9 mouse cortex at 5 to 7 mBq, iv", "assay_type": "ADME, organism-based", "details": "in vivo", "how_it_was_run": "(§4)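 Female APPswe/PS1dE9 bigenic mice (line 85, C57Bl/6J background), 18 months old. [11C]radioligand given into a lateral tail vein at […], specific radioactivity ~150 GBq/μmol, in 0.2 mL saline. Mice killed by cervical dislocation at 60 min. Brain regions dissected on ice, weighed and γ-counted against injectate standards. Uptake expressed as blood-normalized %ID/g tissue × body weight (kg).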"}, "Hippocampus [6]": {"tested_on": "Hippocampus", "assay": "Drug uptake in LPS-stimulated CD1 mouse hippocampus at 5 to 7 mBq, iv in presence of AM630", "assay_type": "ADME, organism-based", "details": "in vivo", "how_it_was_run": "as §1"}, "Cortex [7]": {"tested_on": "Cortex", "assay": "Drug uptake in LPS-stimulated CD1 mouse cortex at 5 to 7 mBq, iv administered 5 days post LPS challenge", "assay_type": "ADME, organism-based", "details": "in vivo, 120 h", "how_it_was_run": "(§5)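 Male CD1 mice given LPS (strain O111:B4, 5 mg/kg in saline, i.p.) 5 days before study. [11C]radioligand ([…], ~150 GBq/μmol, 0.2 mL saline) injected into the tail vein. Mice killed at 60 min and brain regions dissected and γ-counted. Uptake given as %ID/g tissue and as blood-normalized %ID/g tissue × body weight (kg). Mean ± SD, n=3.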"}, "Cerebellum [8]": {"tested_on": "Cerebellum", "assay": "Drug uptake in CD1 mouse cerebellum at 5 to 7 mBq, iv after 60 mins", "assay_type": "ADME, organism-based", "details": "in vivo, 1 h", "how_it_was_run": "as §3"}, "Brain [9]": {"tested_on": "Brain", "assay": "Drug uptake in CD1 mouse brain at 5 to 7 mBq, iv in presence of GW-405833", "assay_type": "ADME, organism-based", "details": "in vivo", "how_it_was_run": "as §1"}, "Hippocampus [10]": {"tested_on": "Hippocampus", "assay": "Drug uptake in LPS-stimulated CD1 mouse hippocampus at 5 to 7 mBq, iv administered 5 days post LPS challenge", "assay_type": "ADME, organism-based", "details": "in vivo, 120 h", "how_it_was_run": "as §5"}, "Cortex [11]": {"tested_on": "Cortex", "assay": "Drug uptake in LPS-stimulated CD1 mouse cortex at 5 to 7 mBq, iv in presence of AM630", "assay_type": "ADME, organism-based", "details": "in vivo", "how_it_was_run": "as §1"}, "Cerebellum [12]": {"tested_on": "Cerebellum", "assay": "Drug uptake in APPswe/PS1dE9 mouse cerebellum at 5 to 7 mBq, iv", "assay_type": "ADME, organism-based", "details": "in vivo", "how_it_was_run": "as §4"}, "Brain [13]": {"tested_on": "Brain", "assay": "Drug uptake in APPswe/PS1dE9 mouse brain at 5 to 7 mBq, iv", "assay_type": "ADME, organism-based", "details": "in vivo", "how_it_was_run": "as §4"}, "Cerebellum [14]": {"tested_on": "Cerebellum", "assay": "Drug uptake in LPS-stimulated CD1 mouse cerebellum at 5 to 7 mBq, iv in presence of AM630", "assay_type": "ADME, organism-based", "details": "in vivo", "how_it_was_run": "as §1"}, "Hippocampus [15]": {"tested_on": "Hippocampus", "assay": "Drug uptake in CD1 mouse hippocampus at 5 to 7 mBq, iv after 60 mins", "assay_type": "ADME, organism-based", "details": "in vivo, 1 h", "how_it_was_run": "as §3"}, "Kidney": {"tested_on": "Kidney", "assay": "Drug uptake in CD1 mouse kidney at 5 to 7 mBq, iv", "assay_type": "ADME, organism-based", "details": "in vivo", "how_it_was_run": "as §3"}, "[16]": {"assay": "Ratio of drug uptake in brain to blood in LPS-stimulated CD1 mouse at 5 to 7 mBq, iv", "assay_type": "ADME, tissue-based", "how_it_was_run": "as §5"}, "Liver": {"tested_on": "Liver", "assay": "Drug uptake in CD1 mouse liver at 5 to 7 mBq, iv", "assay_type": "ADME, organism-based", "details": "in vivo", "how_it_was_run": "as §3"}, "Brain [17]": {"tested_on": "Brain", "assay": "Drug uptake in CD1 mouse brain at 5 to 7 mBq, iv", "assay_type": "ADME, organism-based", "details": "in vivo", "how_it_was_run": "as §3"}, "[18]": {"assay": "Drug uptake in LPS-stimulated CD1 mouse brainstem at 5 to 7 mBq, iv administered 5 days post LPS challenge", "assay_type": "ADME, organism-based", "details": "read-out: Drug uptake", "how_it_was_run": "as §5"}, "Brain [19]": {"tested_on": "Brain", "assay": "Drug uptake in LPS-stimulated CD1 mouse brain at 5 to 7 mBq, iv administered 5 days post LPS challenge", "assay_type": "ADME, organism-based", "details": "in vivo, 120 h", "how_it_was_run": "as §5"}, "Cerebellum [20]": {"tested_on": "Cerebellum", "assay": "Drug uptake in LPS-stimulated CD1 mouse cerebellum at 5 to 7 mBq, iv administered 5 days post LPS challenge", "assay_type": "ADME, organism-based", "details": "in vivo, 120 h", "how_it_was_run": "as §5"}, "[21]": {"assay": "Drug uptake in APPswe/PS1dE9 mouse brainstem at 5 to 7 mBq, iv", "assay_type": "ADME, tissue-based", "details": "in vivo", "how_it_was_run": "as §4"}, "Spleen [22]": {"tested_on": "Spleen", "assay": "Drug uptake in CD1 mouse spleen at 5 to 7 mBq, iv", "assay_type": "ADME, organism-based", "details": "in vivo", "how_it_was_run": "as §3"}, "Brain [23]": {"tested_on": "Brain", "assay": "Drug uptake in CD1 mouse brain at 5 to 7 mBq, iv in presence of AM630", "assay_type": "ADME, organism-based", "details": "in vivo", "how_it_was_run": "as §1"}, "Spleen [24]": {"tested_on": "Spleen", "assay": "Drug uptake in CD1 mouse spleen at 5 to 7 mBq, iv after 60 mins in presence of AM630", "assay_type": "ADME, organism-based", "details": "in vivo, 1 h", "how_it_was_run": "as §1"}, "[25]": {"assay": "Drug uptake in LPS-stimulated CD1 mouse brainstem at 5 to 7 mBq, iv in presence of AM630", "assay_type": "ADME, organism-based", "details": "in vivo", "how_it_was_run": "as §1"}, "Brain [26]": {"tested_on": "Brain", "assay": "Drug uptake in CD1 mouse brain at 5 to 7 mBq, iv after 3 mins", "assay_type": "ADME, organism-based", "details": "in vivo, 0.05 h", "how_it_was_run": "as §2"}, "Heart": {"tested_on": "Heart", "assay": "Drug uptake in CD1 mouse heart at 5 to 7 mBq, iv", "assay_type": "ADME, organism-based", "details": "in vivo", "how_it_was_run": "as §3"}, "Cannabinoid receptor 2": {"target": "Cannabinoid receptor 2 (Homo sapiens, UniProt P34972)", "sequence (P34972 whole entry)": "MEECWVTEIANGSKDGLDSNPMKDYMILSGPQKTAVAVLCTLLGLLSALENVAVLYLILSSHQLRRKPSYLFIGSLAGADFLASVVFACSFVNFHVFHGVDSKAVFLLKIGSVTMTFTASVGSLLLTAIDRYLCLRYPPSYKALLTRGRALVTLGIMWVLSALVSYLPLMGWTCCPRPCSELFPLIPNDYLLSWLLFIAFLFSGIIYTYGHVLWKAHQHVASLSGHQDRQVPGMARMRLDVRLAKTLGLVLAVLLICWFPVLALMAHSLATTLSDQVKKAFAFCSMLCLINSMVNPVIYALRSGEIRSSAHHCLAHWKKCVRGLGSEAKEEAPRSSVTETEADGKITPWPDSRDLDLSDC", "assay": "Agonist activity at CB2 receptor", "assay_type": "functional"}}}
{"compound": "Cc1s/c(=N\\C(=O)C2C(C)(C)C2(C)C)n(CCO[11CH3])c1C", "values": [{"measurement": "Drug uptake", "setting": "Brain [1]", "value": "Not Active"}, {"measurement": "SUV", "setting": "Brain [2]", "value": 2.3}, {"measurement": "Drug uptake", "setting": "Intestine", "value": 1.5, "unit": "% ID/g"}, {"measurement": "Drug uptake", "setting": "Cortex [3]", "value": 0.3, "unit": "% ID/g"}, {"measurement": "Drug uptake", "setting": "[4]", "value": 0.3, "unit": "% ID/g"}, {"measurement": "Drug uptake", "setting": "Cortex [5]", "value": "Not Active"}, {"measurement": "Drug uptake", "setting": "Hippocampus [6]", "value": "Not Active"}, {"measurement": "Drug uptake", "setting": "Cortex [7]", "value": 1.7, "unit": "% ID/g"}, {"measurement": "Drug uptake", "setting": "Cerebellum [8]", "value": 0.3, "unit": "% ID/g"}, {"measurement": "Drug uptake", "setting": "Brain [9]", "value": "Not Active"}, {"measurement": "Drug uptake", "setting": "Hippocampus [10]", "value": 1.9, "unit": "% ID/g"}, {"measurement": "Drug uptake", "setting": "Cortex [11]", "value": "Not Active"}, {"measurement": "Drug uptake", "setting": "Cerebellum [12]", "value": "Not Active"}, {"measurement": "Drug uptake", "setting": "Brain [13]", "value": "Not Active"}, {"measurement": "Drug uptake", "setting": "Cerebellum [14]", "value": "Not Active"}, {"measurement": "Drug uptake", "setting": "Hippocampus [15]", "value": 0.3, "unit": "% ID/g"}, {"measurement": "Drug uptake", "setting": "Kidney", "value": 2.2, "unit": "% ID/g"}, {"measurement": "Kp", "setting": "[16]", "value": 3.3}, {"measurement": "Drug uptake", "setting": "Liver", "value": 4.9, "unit": "% ID/g"}, {"measurement": "Drug uptake", "setting": "Brain [17]", "value": 0.3, "unit": "% ID/g"}, {"measurement": "tissue uptake at 120 h", "setting": "[18]", "value": 2.1, "unit": "%ID/g"}, {"measurement": "Drug uptake", "setting": "Brain [19]", "value": 1.5, "unit": "% ID/g"}, {"measurement": "Drug uptake", "setting": "Cerebellum [20]", "value": 1.8, "unit": "% ID/g"}, {"measurement": "Drug uptake", "setting": "[21]", "value": "Not Active"}, {"measurement": "Drug uptake", "setting": "Spleen [22]", "value": 1.3, "unit": "% ID/g"}, {"measurement": "Drug uptake", "setting": "Brain [23]", "value": "Not Active"}, {"measurement": "Drug uptake", "setting": "Spleen [24]", "value": "Not Active"}, {"measurement": "Drug uptake", "setting": "[25]", "value": "Not Active"}, {"measurement": "SUV", "setting": "Brain [26]", "value": 0.5}, {"measurement": "Drug uptake", "setting": "Heart", "value": 0.7, "unit": "% ID/g"}, {"measurement": "Ki", "setting": "Cannabinoid receptor 2", "value": 0.7, "unit": "nM"}]}
